High-throughput results deposited in PubChem by Johns Hopkins Ion Channel Center.
This is a sample that favours compounds with a hit; in the whole collection about 3.1% have one here.
KCNK9 block: blocks the human KCNK9 two-pore domain potassium channel; 1.2% of 310,000 active; AID 488922; Q9NPC2; B-score at 10 µM; HEK293 KCNK9, FluxOR thallium flux fluorescence; active compounds read low;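 active = ratio B-score over 3 SD below the library mean, with starting fluorescence within 5 SD of its mean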;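 note: negative B-score means less thallium flux so channel inhibition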
Target sequence (Q9NPC2 whole entry, looked up, the tested form may be a part): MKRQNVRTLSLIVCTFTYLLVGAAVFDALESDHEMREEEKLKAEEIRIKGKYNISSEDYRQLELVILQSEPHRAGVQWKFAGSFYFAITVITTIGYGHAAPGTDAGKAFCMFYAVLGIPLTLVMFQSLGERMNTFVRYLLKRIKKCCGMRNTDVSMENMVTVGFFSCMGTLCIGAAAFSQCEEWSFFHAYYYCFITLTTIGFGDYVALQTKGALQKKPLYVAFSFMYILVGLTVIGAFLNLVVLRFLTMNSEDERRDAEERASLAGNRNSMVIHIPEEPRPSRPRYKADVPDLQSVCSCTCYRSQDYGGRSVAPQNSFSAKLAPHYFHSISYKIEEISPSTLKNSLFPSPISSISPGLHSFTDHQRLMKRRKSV
KCNK3 block: human KCNK3 channel inhibition, primary screen. O14649. CHO-KCNK3 thallium flux, FluxOR fluorescence; active compounds read low. B-score at 10 µM. 0.84% of 340,000 active;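 active = B-score under library mean minus 4 SD, starting fluorescence ratio at most library mean plus 5 SD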;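 note: more negative B-score means stronger inhibition of thallium flux through KCNK3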
KCNQ1 block: human KCNQ1 channel inhibition | P51787 | CHO-K1 KCNQ1, FluxOR thallium flux fluorescence; active compounds read high | B-score at 10 µM | 1.3% of 310,000 active | AID 2642;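 active = compounds whose thallium flux B-score, printed positive for inhibition, exceeds three library SD while starting fluorescence stays within three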;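 note: channel opened by potassium depolarization with thallium stimulus after 20 min compound exposure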
hERG protect: shields human hERG channel from block by proarrhythmic agents. Q12809. CHO-hERG, FluxOR thallium flux, dofetilide IC70 present. activation (rescue from dofetilide block), less the hit threshold, % at 10 µM. 0.51% of 310,000 active. AID 1511;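 active = activation above the mean of controls blocked by dofetilide plus 5 SD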;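 note: thallium influx through hERG after potassium depolarization seen as dye fluorescence rise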
KCNQ1 pot: human KCNQ1 channel potentiation or activation; P51787; CHO-K1 KCNQ1, thallium flux FluxOR fluorescence; active compounds read high; B-score at 10 µM; 0.35% of 310,000 active; AID 2648;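 active = fluorescence ratio B-score, a plate-corrected score, at least three library SD, with initial intensity B-score within 5 SD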
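Doses: Single concentration per compound, DMSO matched to controls | Test system: KCNQ1-transfected CHO-K1 cells | Timing: 90 min dye loading and 20 min compound exposure, both at room temperature | Measured by: Kinetic FluxOR thallium fluorescence, 10-s 1-Hz baseline, 110-s post-stimulus read | Medium: Assay buffer with matched DMSO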
KCNK9 inh conf: human KCNK9 inhibitor confirmation. AID 492992. HEK293 KCNK9 cells, FluxOR thallium flux fluorescence. inhibition, % at 10 µM. 43% of 4,900 active. shares compounds with KCNK9 block;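 active = thallium signal inhibited by more than 5 SD of the compound-free buffer control wells, on both duplicate plates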;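 note: 0% = assay buffer control wells without compound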
Kir21 sel: mouse Kir2.1 off-target activity of KCNK9 modulators; AID 492993; inhibition, % at 10 µM; 4% of 4,900 active; Kir2.1 cells, FluxOR thallium flux fluorescence; shares compounds with KCNK9 block;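 active = thallium signal drop more than 5 SD beyond the mean of the no-compound control wells, seen in both duplicate plates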;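 note: signal is fluorescence rise after thallium addition divided by baseline fluorescence; plate controls were assay buffer only for no effect and full block by chlorpromazine control for full effect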
HEK293 Tl ctr: second check of KCNK9 modulator effects in non-induced HEK293 cells; shares compounds with KCNK9 block; FluxOR thallium flux; inhibition, % at 10 µM; 40% of 4,900 active;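 active = thallium signal drop beyond 5 SD of the untreated control mean, on both duplicate plates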;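 note: plate controls were buffer only IC0 wells for no effect and SID17386958 at its maximal inhibitory level for full effect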
KCNK3 inh conf: human KCNK3 channel inhibition, confirmation assay; shares compounds with KCNK3 block; CHO-KCNK3 thallium flux, FluxOR fluorescence; 0% buffer, 100% carvedilol maximal block; ratio percent of control, % at 10 µM; 99% of 2,400 active; AID 651638;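 active = ratio percent of control, averaged over triplicates, above buffer control mean plus 5 SD, cut at about 64% in these data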;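 note: ratio is the fluorescence rise from min to max over baseline after thallium stimulus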
KCNK3 noninduced: activity in cells without induced KCNK3 expression | non-induced KCNK3 parental cells, FluxOR thallium flux; active compounds read low | AID 651747 | thallium flux ratio (lower = more inhibition) at 10 µM | 40% of 2,400 active | shares compounds with KCNK3 block;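 active = thallium flux ratio, averaged over three wells, more than 5 SD below the buffer control mean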;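 note: host cells are CHO cells without KCNK3 induction; ratio is peak minus trough fluorescence over baseline then normalized to buffer controls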
Numbers without * were called inactive; i = inactive; · = no result given.

SMILES	KCNK9 block	KCNK3 block	KCNQ1 block	hERG protect	KCNQ1 pot	KCNK9 inh conf	Kir21 sel	HEK293 Tl ctr	KCNK3 inh conf	KCNK3 noninduced
Nc1sc(-c2ccccc2)cc1C(=O)N/N=C/c1ccc(Cl)cc1	-14*	i	i	-9	i	52%*	i	38%*	123*	i
COCCNC(=O)CN(C(=O)c1ccc(N2CCCC2)nc1)c1ccc(F)c(Cl)c1	i	i	i	-7	i	·	·	·	·	·
CCC1CCCCN1S(=O)(=O)c1ccc(NC(=O)c2cccs2)cc1 (centres undefined)	-8.3*	-11*	i	-14	i	52%*	i	28%*	107*	i
CCc1[nH]nc(C(=O)N2CCCC(N3CCN(c4ccccc4C)CC3)C2)c1C (centres undefined)	i	i	i	-9	i	·	·	·	·	·
O=C(COC(=O)CC1CC2CCC1C2)Nc1cccc(S(=O)(=O)NC2=NCCCCC2)c1 (centres undefined)	i	i	i	-16	i	·	·	·	·	·
CCC1Oc2ccccc2N(CC(=O)NCCN2CCCC2)C1=O (centres undefined)	i	i	i	-6	i	·	·	·	·	·
CCOc1ccc(/C=C/C(=O)c2cc(Br)ccc(=O)c2O)cc1	·	i	·	·	·	·	·	·	·	·
Cc1cccc(OCC(=O)Nc2c3c(nn2C(C)(C)C)CS(=O)(=O)C3)c1	i	i	i	-7	i	·	·	·	·	·
Cc1cc(Br)ccc1NC(=O)CN(C)Cc1cccs1	-12*	-9*	i	-12	i	43%*	i	28%*	100*	i
CCn1cc(C2=NC(CCSC)CO2)c2ccccc21 (centres undefined)	i	i	i	-22	i	i	i	i	·	·
CCOC(=O)N1CCN(C(=O)/C(=C\c2ccc(SC)cc2)NC(=O)c2ccccc2)CC1	i	i	i	-5	i	·	·	·	·	·
COc1ccc(-c2nn(-c3ccccc3F)cc2CNCCn2nc(C)cc2C)cc1	i	i	i	-16	i	i	i	i	·	·
N#CC(c1ccc(F)cc1)c1ccc(C(=O)c2ccc(F)cc2)cc1 (centres undefined)	-9.7*	-10*	i	-7	i	49%*	i	34%*	120*	i
Cc1ccc([N+](=O)[O-])cc1NC(=O)C1CCN(S(C)(=O)=O)CC1	i	i	i	-8	i	·	·	·	·	·
CCn1cc(Br)c(C(=O)Nc2ccc(F)c(Cl)c2)n1	-12*	-11*	i	-16	i	46%*	i	30%*	104*	i
CCOC(=O)C1CCCN(C(=O)c2cc(Nc3ccc(OC)c(OC)c3)nc3ccccc23)C1 (centres undefined)	i	i	i	-7	i	·	·	·	·	·
Cc1ccc(COn2c(-c3ccc(Cl)cc3Cl)nc3ncccc32)cc1	-11*	-9.6*	i	-15	i	56%*	i	42%*	120*	0.15*
COc1ccc(-c2cc(C(=O)N3CCN(C(c4ccccc4)c4ccccc4)CC3)no2)cc1OC	i	i	i	-10	i	·	·	·	·	·
CCCCC(C(=O)NC1CCCC1)N(Cc1ccco1)C(=O)Cn1nnc(-c2ccc(F)cc2)n1 (centres undefined)	-22*	-12*	i	-4	i	54%*	i	37%*	92*	i
O=C(C/C=N/OCc1ccc(Cl)cc1Cl)c1ccc(Cl)cc1	-15*	-9*	i	-9	i	43%*	i	43%*	93*	0.15*
CCN1C(=O)N(CC)C(O)(c2ccccc2)C1(O)c1ccccc1 (centres undefined)	i	i	i	-2	i	·	·	·	·	·
O=C(Oc1ccc(C(=S)N2CCOCC2)cc1Br)c1cc(Cl)ccc1Cl	-14*	-9.4*	i	-8	i	48%*	i	35%*	99*	i
COC(=O)c1cc(COc2ccc3oc(C)c(C(=O)OC(C)C)c3c2)c(C)o1	-10*	i	i	-5	i	i	i	46%*	92*	0.14*
CN(C)CCn1c(=O)n(Cc2ccco2)c(=O)c2c3c(sc21)CCCCC3	i	i	i	-20	i	i	i	i	·	·
CCc1cc2c(CN(C)Cc3ccccc3F)cc(=O)oc2cc1O	-8.5*	-15*	i	-20	i	42%*	i	i	114*	0.16*
SMILES	KCNK9 block	KCNK3 block	KCNQ1 block	hERG protect	KCNQ1 pot	KCNK9 inh conf	Kir21 sel	HEK293 Tl ctr	KCNK3 inh conf	KCNK3 noninduced
COc1ccc(OC)c(NC(=O)C2CCCN(S(=O)(=O)c3cccc4nsnc34)C2)c1 (centres undefined)	i	i	i	-2	i	·	·	·	·	·
O=C(Nc1ccc(O)c(-c2nc3ccccc3o2)c1)C1(c2ccccc2)CCCC1	-12*	-9.6*	i	-14	i	40%*	i	i	100*	i
CCc1noc(C)c1C(=O)N1CCSC1=Nc1cccc(Cl)c1C	-8.9*	-11*	6*	-17	i	64%*	i	42%*	113*	i
O=C(N/N=C/c1cccnc1)c1ccccc1OCc1ccc(Br)cc1	-11*	-11*	i	-14	i	30%*	i	i	115*	0.16*
Cc1cccc(C(C)C)c1-n1nnnc1-c1ccccc1	-12*	-10*	i	-12	i	53%*	i	40%*	117*	i
O=C(COC(=O)c1c2c(nc3ccccc13)CCCC2)c1cccs1	-10*	-12*	i	-18	i	54%*	i	i	138*	0.12*
COc1ccc(-c2[nH]c(-c3ccc4c(c3)OCO4)nc2-c2ccccc2)cc1	-11*	-10*	11*	-7	i	56%*	i	35%*	154*	0.11*
COc1ccc(CN(Cc2ccc(C(=O)O)cc2)C(=S)Nc2cccc(C)c2)cc1OC	i	i	i	-12	i	·	·	·	·	·
O=C(Cc1ccccc1)NC1(Cc2ccc(O)cc2)CCCCC1	i	i	i	-7	i	·	·	·	·	·
CCCSCCCNC(=O)c1ccc(NC(=O)C2=CSCCO2)cc1	i	i	i	-8	i	·	·	·	·	·
Cc1ccc(C)c(CN2CCCN(Cc3cc(C)ccc3C)S2(=O)=O)c1	-19*	-11*	i	-7	i	76%*	i	41%*	87*	i
Cc1ccc(NC(=S)N(CCN2CCCCC2)Cc2ccco2)cc1Cl	-8.2*	-10*	i	-10	i	i	i	26%*	108*	i
